Screens deposited in PubChem BioAssay by The Scripps Research Institute Molecular Screening Center.
TDP2 absorb – TDP2 (human) inhibition, absorbance primary screen | recombinant TDP2, T5PNP hydrolysis, p-nitrophenol absorbance 415 nm | AID 720702 | O95551 | 0.34% of 370,000 active | inhibition, % at 12.8 µM;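 active means inhibition above the mean of all tested compounds plus 3 SD, set per campaign, cut at about 25% in these data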
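Assay system: Recombinant human TDP2 | Quantity: 120 nM TDP2 per well | Incubation: 2 h at 37 °C | Signal: Epi absorbance | Evaluation: Percent inhibition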
PAD4 inh – PAD4 (human) enzyme inhibition; 0.41% of 330,000 active; inhibition, % at 6.36 µM; Q9UM07; AID 485272; recombinant PAD4, RCA probe fluorescence polarization;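 active means percent inhibition above a cutoff equal to the mean of all tested compounds plus 3 SD, cut at about 15% in these data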
Target sequence (Q9UM07 whole entry, looked up): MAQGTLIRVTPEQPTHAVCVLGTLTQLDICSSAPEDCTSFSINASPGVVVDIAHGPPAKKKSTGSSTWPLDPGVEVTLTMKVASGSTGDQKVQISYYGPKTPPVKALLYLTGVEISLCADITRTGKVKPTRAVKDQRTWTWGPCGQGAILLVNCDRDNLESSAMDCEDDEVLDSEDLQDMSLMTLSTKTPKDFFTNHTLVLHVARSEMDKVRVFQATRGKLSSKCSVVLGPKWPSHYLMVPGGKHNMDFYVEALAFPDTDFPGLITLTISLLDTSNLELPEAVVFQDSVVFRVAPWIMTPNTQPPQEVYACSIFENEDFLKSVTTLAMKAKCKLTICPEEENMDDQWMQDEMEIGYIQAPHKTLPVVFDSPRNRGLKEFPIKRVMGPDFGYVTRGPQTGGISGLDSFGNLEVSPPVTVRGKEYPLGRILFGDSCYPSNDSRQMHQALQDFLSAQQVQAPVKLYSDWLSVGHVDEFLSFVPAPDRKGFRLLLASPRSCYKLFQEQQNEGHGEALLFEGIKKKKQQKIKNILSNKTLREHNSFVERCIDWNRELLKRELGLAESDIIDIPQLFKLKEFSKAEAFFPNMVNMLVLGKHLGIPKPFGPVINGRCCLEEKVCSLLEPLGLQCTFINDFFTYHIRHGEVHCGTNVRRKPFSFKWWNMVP
CTSL1 counter – counter-screen for PFM18AAP inhibitors: inhibitors of F. hepatica cathepsin L1 | recombinant F. hepatica cathepsin L1, Z-Leu-Arg-MCA fluorescence | inhibition, % at 5.96 µM | 0.49% of 300,000 active | AID 1906;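 active means inhibition above the mean of all tested compounds plus 3 SD, set per screening campaign, cut at about 17% in these data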
GSTO1 counter – counter-screen for RBBP9 inhibitors: inhibitors of human GSTO1; inhibition, % at 5.96 µM; recombinant GSTO1, activity-based probe fluorescence polarization; P78417; AID 1974; 1.1% of 300,000 active;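 active means inhibition above the campaign mean inhibition plus 3 SD, cut at about 35% in these data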
GSTO1 confirm – GSTO1 (human) inhibition, confirmation | shares compounds with GSTO1 counter | recombinant GSTO1, probe fluorescence polarization | inhibition, % at 5.96 µM | 54% of 2,400 active | AID 2176;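 active means inhibition above the primary screen's cutoff, its mean inhibition plus 3 SD, cut at about 35% in these data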;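 further: loss of polarization as inhibitors block binding of rhodamine sulfonate ester activity probe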
GSTO1 ABPP inh – inhibitors of recombinant human GSTO1; shares compounds with GSTO1 counter; 30% of 130 active; gel ABPP SE-Rh probe fluorescence; inhibition, % at 1 µM; AID 463110;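 active means inhibition of the enzyme GSTO1 above about 75%, limit read from the data; inactive means inhibition below that limit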
Hits are given with their value. Rows were chosen to be rich in hits. Some 1.4% of all compounds tested hit in one or more screens of this group.

What do the screens show for `O=C(Cc1cccs1)N/N=C\c1ccc([N+](=O)[O-])s1`?
TDP2 absorb: inactive; PAD4 inh: inactive; CTSL1 counter: inactive; GSTO1 counter: inactive

Results for Cc1c(C#N)c(NC(=O)CCl)n(Cc2ccccc2)c1C ?
TDP2 absorb: inactive; PAD4 inh: inactive; CTSL1 counter: 40; GSTO1 counter: 86; GSTO1 confirm: 91

How did CCc1cccc2c(C(=O)COC(=O)c3ccc([N+](=O)[O-])s3)c[nH]c12 do in these assays?
TDP2 absorb: inactive; PAD4 inh: inactive; CTSL1 counter: inactive; GSTO1 counter: 53; GSTO1 confirm: inactive

Results for Cc1cccc(N(Cc2cc(=O)[nH]c3ccccc23)C(=O)CCl)c1 ?
TDP2 absorb: inactive; PAD4 inh: inactive; CTSL1 counter: inactive; GSTO1 counter: 90; GSTO1 confirm: 91; GSTO1 ABPP inh: 76

Results for O=C1C(NS(=O)(=O)c2ccc(Cl)cc2)=C(N2CCCCC2)C(=O)c2ccccc21 ?
TDP2 absorb: inactive; PAD4 inh: inactive; CTSL1 counter: inactive; GSTO1 counter: 48; GSTO1 confirm: inactive

Results for COc1ccc(N(C(=O)CCl)C(C(=O)NCCc2ccccc2)c2cccs2)cc1 (stereo unspecified) ?
TDP2 absorb: inactive; PAD4 inh: inactive; CTSL1 counter: inactive; GSTO1 counter: 93; GSTO1 confirm: 98; GSTO1 ABPP inh: 94

Results for Cc1c(C#N)c(NC(=O)CCl)n(Cc2ccc(F)cc2)c1C ?
TDP2 absorb: inactive; PAD4 inh: inactive; CTSL1 counter: inactive; GSTO1 counter: 81; GSTO1 confirm: 96

What do the screens show for `CCOc1ccc(-c2nc(CSCC(=O)NC3CCC3)c(C)o2)cc1`?
TDP2 absorb: inactive

What do the screens show for `CCOc1ccc(-n2c(SCC(=O)Nc3ccc(S(=O)(=O)Nc4cc(C)nc(C)n4)cc3)nnc2-c2ccc(C)cc2)cc1`?
TDP2 absorb: inactive

How did CC(C)=CCC/C(C)=C/CN1CC(=O)N2[C@H](C[C@@]3(n4ccc5ccccc54)c4ccccc4N(S(=O)(=O)c4ccccc4)[C@@H]23)C1=O do in these assays?
TDP2 absorb: inactive

How did COc1ccc2nc(NC(=O)CSC3=NCCS3)sc2c1 do in these assays?
TDP2 absorb: inactive; PAD4 inh: inactive; CTSL1 counter: inactive; GSTO1 counter: inactive

How did COc1cc(/C=N/NS(=O)(=O)c2ccc(C)c([N+](=O)[O-])c2)cc([N+](=O)[O-])c1O do in these assays?
TDP2 absorb: inactive; PAD4 inh: inactive; CTSL1 counter: inactive; GSTO1 counter: inactive

Results for COc1ccc(/C=C/S(=O)(=O)NCCc2ccccc2)c(CNC(=O)OC(C)(C)C)c1 ?
TDP2 absorb: inactive

How did O=C(CCl)Nc1cccc(-c2cnc3ccccc3n2)c1 do in these assays?
TDP2 absorb: inactive; PAD4 inh: inactive; CTSL1 counter: 74; GSTO1 counter: 69; GSTO1 confirm: 94

What do the screens show for `CC(=O)Nc1cccc(OCC(=O)Nc2ccccc2)c1`?
TDP2 absorb: inactive; PAD4 inh: inactive; CTSL1 counter: inactive; GSTO1 counter: inactive

How did O=C(CCl)N(CCc1ccccc1)CCc1ccccc1 do in these assays?
TDP2 absorb: inactive; PAD4 inh: inactive; CTSL1 counter: 39; GSTO1 counter: 79; GSTO1 confirm: 96; GSTO1 ABPP inh: 82

What do the screens show for `CCn1c2ccccc2c2cc(NC(=O)COC(=O)c3ccc(C)cc3)ccc21`?
TDP2 absorb: inactive

How did Cc1ccoc1C(=O)NCCNC(=O)c1occc1C do in these assays?
TDP2 absorb: inactive; PAD4 inh: inactive; CTSL1 counter: inactive; GSTO1 counter: inactive

How did S=C(Nc1ccccc1I)OC1CCC12CCC(c1ccccc1)CC2 (stereo unspecified) do in these assays?
TDP2 absorb: inactive

Results for CCN(CC)C(=O)c1ccc(N)cc1 ?
TDP2 absorb: inactive; PAD4 inh: inactive; CTSL1 counter: inactive; GSTO1 counter: 43; GSTO1 confirm: inactive

How did Nc1cc(-c2ccncc2)c[nH]c1=O do in these assays?
TDP2 absorb: inactive; PAD4 inh: inactive; CTSL1 counter: inactive; GSTO1 counter: 42; GSTO1 confirm: inactive

Results for CC(C)CNC(=O)NC1(C(F)(F)F)Oc2ccccc2O1 ?
TDP2 absorb: inactive; PAD4 inh: inactive; CTSL1 counter: inactive; GSTO1 counter: 51; GSTO1 confirm: inactive

What do the screens show for `O=C1C(=O)c2ccccc2C(O)=C1CCCCl`?
PAD4 inh: inactive; CTSL1 counter: inactive; GSTO1 counter: 68; GSTO1 confirm: 73

How did CSCCC(C(=O)NC(C)(C)C)n1c(-c2cccc(NC(C)=O)c2)nc2ccccc21 (stereo unspecified) do in these assays?
TDP2 absorb: inactive

How did Oc1ccc(-c2cn3ccccc3n2)cc1O do in these assays?
TDP2 absorb: inactive; PAD4 inh: inactive; CTSL1 counter: inactive; GSTO1 counter: 43; GSTO1 confirm: inactive

What do the screens show for `CCOC(=O)Cc1csc(NC(=O)NC2(C(F)(F)F)Oc3ccc(Cl)cc3O2)n1` (stereo unspecified)?
TDP2 absorb: inactive; PAD4 inh: inactive; CTSL1 counter: inactive; GSTO1 counter: 45; GSTO1 confirm: inactive

What do the screens show for `CCOC(=O)Cc1csc(NC(=O)NC2(C(F)(F)F)Oc3cc(Cl)c(Cl)cc3O2)n1`?
TDP2 absorb: inactive; PAD4 inh: inactive; CTSL1 counter: inactive; GSTO1 counter: 44; GSTO1 confirm: inactive

Results for CC(C(=O)NN)n1nnc(N2CCOCC2)n1 (stereo unspecified) ?
TDP2 absorb: inactive; PAD4 inh: inactive; CTSL1 counter: inactive; GSTO1 counter: inactive

How did O=C(Oc1oc(-c2ccco2)nc1C=Nc1ccccc1)c1ccoc1 do in these assays?
TDP2 absorb: inactive; PAD4 inh: inactive; CTSL1 counter: inactive; GSTO1 counter: inactive

What do the screens show for `Cc1ccc(N(CC2CO2)S(=O)(=O)c2ccc([N+](=O)[O-])cc2)cc1` (stereo unspecified)?
TDP2 absorb: inactive; PAD4 inh: inactive; CTSL1 counter: inactive; GSTO1 counter: 88; GSTO1 confirm: 85; GSTO1 ABPP inh: inactive

How did CCCCCn1nnnc1C1c2ccccc2OCC(=O)N1Cc1ccco1 (stereo unspecified) do in these assays?
TDP2 absorb: inactive

How did CCCC/C=C1/[C@H](CC)N(C)C2=N[C@@H](c3ccccc3)CC(=O)N21 do in these assays?
TDP2 absorb: inactive

How did CCOC(=O)[C@]12CCCCC/C=C\1N(Cc1ccc(OC)cc1)C(=O)[C@H]2CC(=O)N1CCN(C(=O)C2CC2)CC1 do in these assays?
TDP2 absorb: inactive

How did O=C(NCc1cccnc1)NC1(C(F)(F)F)Oc2ccccc2O1 do in these assays?
TDP2 absorb: inactive; PAD4 inh: inactive; CTSL1 counter: inactive; GSTO1 counter: 41; GSTO1 confirm: inactive

Results for CCCCC1=CC2=CC(=O)C(C)(OC(=O)c3cccs3)C(=O)C2=CO1 (stereo unspecified) ?
TDP2 absorb: inactive; PAD4 inh: inactive; CTSL1 counter: inactive; GSTO1 counter: inactive
